In PMC7564034 (Acta Pharmaceutica Sinica. B, 2019):
Read-outs that look alike come from different tables or passages of the source.

Experiments:
[1] = system: tumor vessels in LoVo xenografts; assay: CD31/α-SMA double staining, pericyte coverage around tumor vessels; format: in vivo, Balb/c nude mice; conditions: 15 days i.p.; SMI, Rd-H 5 mg/kg; vs vehicle
Summary of the method: (§1)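 Tumors from mice given test compound i.p. for 15 days were fixed in 4% PFA and cut into 12 μm sections. Sections were stained overnight with anti-CD31 at 1:100; for pericyte coverage, anti-SMA at 1:100 was added. Cy5- or Cy2-conjugated secondary (1:200) was applied for 1 h at 37 °C. Confocal Z-stacks were reconstructed in 3D or as maximum intensity projections. Compared with vehicle.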

[2] = system: tumor vessels in LoVo xenografts; assay: CD31 staining of tumor slides, microvessels and vessel branches; format: in vivo, Balb/c nude mice; conditions: 15 days i.p.
Summary of the method: as §1

[3] = format: in vivo, Balb/c nude mice harboring LoVo xenografts; conditions: for Cmax / Tmax: Balb/c nude, mouse, plasma
Summary of the method: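 Male LoVo-xenograft nude mice (6 weeks old) received 10 mL/kg i.p., either once or daily for 8 days. Blood (~0.1 mL) was drawn from the oculi chorioideae vein into heparin tubes between 5 min and 96 h after the last dose, 5 mice per time point. Plasma was spun at 8000 rpm for 5 min and extracted with methanol. AUC0–∞ and the multiple/single ratio were derived.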

[4] = format: in vivo, Balb/c nude mice harboring LoVo xenografts; conditions: for AUC0–∞ ratio Multiple/Single in tumors: 8-day vs single SMI 10 mL/kg/day i.p.
[5] = format: in vivo, Balb/c nude mice harboring LoVo xenografts; conditions: 20 min after 15-day SMI treatment
Summary of the method: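 Male 6-week Balb/c nude mice (18 ± 1 g) bearing LoVo xenografts were given SMI intraperitoneally for 15 days. Tumors collected 20 min after the final dose were minced and digested 1 h in DMEM with 2 mg/mL collagenase type I and 0.1 mg/mL DNase I. Cells were split into endothelial, hematopoietic and other fractions; purity was checked by flow cytometry (anti-mouse CD45, viability stain). n = 3, mean ± SEM.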

[6] = Constituent ratio of ginsenosides in SMI, plasma, tumor and endothelial cells; format: in vivo, Balb/c nude mice harboring LoVo xenografts; conditions: 20 min after 15-day SMI treatment
Summary of the method: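 Tissues were sampled 20 min after the last dose of a 15-day i.p. course. Tumors were digested 1 h in DMEM with collagenase I (2 mg/mL) and DNase I (0.1 mg/mL), then strained through 40 μm mesh. CD31+ cells were enriched with PE anti-mouse CD31 and anti-PE magnetic particles, with purity checked by CD45/viability flow cytometry; n = 3. Each ratio = concentration of the constituent / summed eight ginsenosides.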

VEGF = assay: ELISA of VEGF secretion in tumors; format: in vivo, Balb/c mice harboring LoVo xenografts; conditions: 15 days i.p., vs vehicle
Summary of the method: (§2)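 Mice received test compound i.p. for 15 days. Tumors were harvested 20 min after the final dose and homogenized in RIPA buffer. VEGF and FGF were quantified by ELISA kit and normalized to protein content measured by BCA assay. Compared with vehicle.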

FGF = assay: ELISA of FGF secretion in tumors; format: in vivo, Balb/c mice harboring LoVo xenografts; conditions: 15 days i.p.; SMI, Rd-H 5 mg/kg, Rb1, Rg1; vs vehicle
Summary of the method: as §2

HUVECs [7] = assay: Cell viability assay; format: cell-based, human; conditions: Rd 1–50 μmol/L, SMI 5 μL/mL; 24 h; normoxia or hypoxia
Summary of the method: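 HUVECs were exposed to test compound for 24 h under normoxia or hypoxia (1% O2, 5% CO2). Viability was measured by MTT and expressed as a percentage of DMSO-treated cells under normoxia; n = 6.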

HUVECs [8] = assay: EDU staining; format: cell-based, human; conditions: Rd 2, 10, 50 μmol/L; 24 h; hypoxia
HUVECs [9] = assay: Wound healing migration assay; format: cell-based, human; conditions: 24 h
Summary of the method: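 Confluent HUVEC monolayers were scratched with sterile pipette tips and given fresh DMEM containing test compound. Cells were incubated under normoxia or hypoxia (1% O2, 5% CO2) and imaged at 0 and 24 h. Migration length = (scratch area 0 h − scratch area 24 h)/scratch length; n = 6.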

HUVECs [10] = assay: Capillary-like tube formation assay; format: cell-based; conditions: Homo sapiens, HUVEC, read-out: Inhibition of tube formation ability of HUVECs
Summary of the method: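 Conditioned medium was taken as supernatant after 24 h exposure to test compound (2, 10, 50 μmol/L). HUVECs were seeded at 5 × 10^4 cells/well on Matrigel and treated with this medium for 5.5 h under normoxia or hypoxia (1% O2, 5% CO2). Tubes were stained with calcein for 0.5 h before imaging.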

LoVo xenografts = assay: Xenograft tumor growth, SMI or Rd combined with 5FU, 20-day treatment; format: in vivo, Balb/c mice; conditions: SMI 10 mL/kg/day or Rd 5 mg/kg/day i.p., 20 days, without 5FU
Summary of the method: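 LoVo-xenograft mice with all tumors above 50 mm3 were dosed i.p. for 20 days: 10 mL/kg/day, 5 mg/kg/day, and/or 5FU 15 mg/kg every 3 days. Body weight and tumor axes were recorded daily; tumor volume = 1/2 × a × b². Tumors were resected after treatment. Weight change was read after 17 days; mean ± SEM.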

HUVEC = assay: Uptake of ginsenosides by HUVEC in vitro; format: cell-based, human; conditions: compared to Rb1 and Rb2 (Fig. S5)
LoVo = assay: Uptake of ginsenosides by LoVo in vitro; format: cell-based, human; conditions: compared to Rb1 and Rb2 (Fig. S5)
[11] = format: in vivo, mice harboring xenograft tumors; conditions: after intraperitoneal injection of Rb1, Rc, or Rd; data not shown
[12] = SMI i.p., single or multiple not given
[13] = after eight days of SMI 10 mL/kg/day i.p.
[14] = single dose of SMI 10 mL/kg i.p.

## CC(C)=CCC[C@](C)(O[C@@H]1O[C@H](CO)[C@@H](O)[C@H](O)[C@H]1O)[C@H]1CC[C@]2(C)[C@@H]1[C@H](O)C[C@@H]1[C@@]3(C)CC[C@H](O[C@@H]4O[C@H](CO)[C@@H](O)[C@H](O)[C@H]4O[C@@H]4O[C@H](CO)[C@@H](O)[C@H](O)[C@H]4O)C(C)(C)[C@@H]3CC[C@]12C [Rd, ginsenoside Rd]
[1]
  Increase of pericyte coverage around microvessels: 2.1 fold
[2]; Rd-L 0.5 mg/kg
  Effect on microvessels, branches and pericyte coverage: very modest effects
[2]; SMI, Rd-H 5 mg/kg, vs vehicle
  Decrease of the number of CD31+ microvessels: 37%
  Decrease of vessel branches: 59%
[3]; 8-day vs single SMI 10 mL/kg/day i.p.
  AUC0–∞ ratio Multiple/Single in plasma: 5.28
[3]; intraperitoneal, 10 mL/kg
  Cmax: ~10 µM
[3]; ip, 10 mL/kg
  Cmax: 3200 ng/mL
  Tmax: 240 min
[3]; ip, 10 mL/kg/day
  Cmax: 10400 ng/mL
  Tmax: 120 min
[3]; after single or multiple SMI administration
  AUC0–∞ in plasma relative to those of Re, Rg1, Rg3 and Ro: more than 20 times
[4]
  AUC0–∞ ratio Multiple/Single in tumors: 10.53
[4]; [12]
  AUC0–∞ of Rd in tumors, times higher than that of Rb1: 8.0 times
  AUC0–∞ of Rd in tumors, times higher than that of Rb2/Rb3: 7.3 times
  AUC0–∞ of Rd in tumors, times higher than that of Rc: 3.6 times
  AUC0–∞ of Rd in tumors, times higher than that of Ro: 266.6 times
[5]
  Concentration of ginsenosides, endothelial cells (TECs): most abundant distribution in TECs
[6]
  Constituent ratio in TECs: 40.3%
  Constituent ratio in plasma: 16.0%
  Constituent ratio in tumor tissues: 34.3%
VEGF; Rd-L 0.5 mg/kg
  Reduction of the secretion of VEGF in tumors: 32%
VEGF; SMI, Rd-H 5 mg/kg, Rb1, Rg1
  Reduction of the secretion of VEGF in tumors: 32%
FGF
  Suppression of the secretion of FGF in tumors: 68%
HUVECs [7]
  Effect on cell viability of HUVECs: no effect on the cell viability
HUVECs [8]
  Effect on cellular proliferation of HUVECs (EDU/HOECHST): no significant effect on cellular proliferation
HUVECs [9]; 50 μmol/L
  Suppression of hypoxia-induced HUVEC migration: 88%
HUVECs [9]; Rd 2, 10 and 50 μmol/L or SMI, hypoxia
  Effect on HUVECs migration: suppressed HUVECs migration concentration-dependently
HUVECs [10]
  inhibition at 2 µM: 18%
  inhibition at 10 µM: 40%
  inhibition at 50 µM: 56%
LoVo xenografts
  Effect on tumor growth, given alone: no significant effect on tumor growth
HUVEC
  Uptake by HUVEC: superior uptake
LoVo
  Uptake by LoVo: superior uptake

## CC(C)=CCC[C@](C)(O[C@@H]1O[C@H](CO)[C@@H](O)[C@H](O)[C@H]1O)[C@H]1CC[C@]2(C)[C@@H]1[C@H](O)C[C@@H]1[C@@]3(C)CC[C@H](O)C(C)(C)[C@@H]3[C@@H](O[C@@H]3O[C@H](CO)[C@@H](O)[C@H](O)[C@H]3O[C@@H]3O[C@@H](C)[C@H](O)[C@@H](O)[C@H]3O)C[C@]12C [Re]
[3]; ip, 10 mL/kg
  Cmax: 1600 ng/mL
  Tmax: 10 min
[3]; ip, 10 mL/kg/day
  Cmax: 1300 ng/mL
  Tmax: 10 min

## CC(C)=CCC[C@](C)(O[C@@H]1O[C@H](CO)[C@@H](O)[C@H](O)[C@H]1O)[C@H]1CC[C@]2(C)[C@@H]1[C@H](O)C[C@@H]1[C@@]3(C)CC[C@H](O)C(C)(C)[C@@H]3[C@@H](O[C@@H]3O[C@H](CO)[C@@H](O)[C@H](O)[C@H]3O)C[C@]12C [Rg1]
[3]; ip, 10 mL/kg
  Cmax: 2000 ng/mL
  Tmax: 10 min
[3]; ip, 10 mL/kg/day
  Cmax: 2100 ng/mL
  Tmax: 10 min
VEGF; SMI, Rd-H 5 mg/kg, Rb1, Rg1
  Reduction of the secretion of VEGF in tumors: 1%
FGF
  Suppression of the secretion of FGF in tumors: 97%

## CC(C)=CCC[C@](C)(O)[C@H]1CC[C@]2(C)[C@@H]1[C@H](O)C[C@@H]1[C@@]3(C)CC[C@H](O[C@@H]4O[C@H](CO)[C@@H](O)[C@H](O)[C@H]4O[C@@H]4O[C@H](CO)[C@@H](O)[C@H](O)[C@H]4O)C(C)(C)[C@@H]3CC[C@]12C [Rg3]
[3]; [13]
  Cmax in plasma: 300 ng/mL
  Time of maximum concentration in plasma: 20 min
[3]; [14]
  Cmax in plasma: 100 ng/mL
  Time of maximum concentration in plasma: 60 min
[4]; 20 min, 2, 12, 24, 96 h after single or multiple SMI administration
  Detection in tumors over time: could not be identified at any time
[11]
  Detection in plasma or tumor tissues: neither Rg3 nor CK could be detected

## CC1(C)CC[C@]2(C(=O)O[C@@H]3O[C@H](CO)[C@@H](O)[C@H](O)[C@H]3O)CC[C@]3(C)C(=CC[C@@H]4[C@@]5(C)CC[C@H](O[C@@H]6O[C@H](C(=O)O)[C@@H](O)[C@H](O)[C@H]6O[C@@H]6O[C@H](CO)[C@@H](O)[C@H](O)[C@H]6O)C(C)(C)[C@@H]5CC[C@]43C)[C@@H]2C1 [Ro, ginsenoside Ro]
[3]; [13]
  Cmax in plasma: 3700 ng/mL
  Time of maximum concentration in plasma: 20 min
[3]; [14]
  Cmax in plasma: 3900 ng/mL
  Time of maximum concentration in plasma: 60 min
[4]
  AUC0–∞ ratio Multiple/Single in tumors: 0.92
